Series [1] is described as follows: Oral bioavailability in mouse at 5 mg/kg. Format: ADME, organism-based. Conditions: in vivo.
Series [2] is described as follows: Cmax in mouse at 5 mg/kg, po. Format: ADME, organism-based. Details: dose 5 mg/kg, route oral. The following applies: in vivo.
Series [3] deals with Mus musculus. In words: In-vivo inhibition of MGAT3-mediated TAG synthesis in human MGAT3 transgenic mouse assessed as reduction in incorporation of glycerol-d8 in to triolein expressed as atom percent excess at 200 mg/kg, po dosed 1 hr before of 100 mg/kg, iv glycerol-d8 and measured 30 mins post glycerol-d8 dosing by LC-MS method. Format: functional, organism-based. The procedure, abridged:
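Fed mice (wild type or human MOGAT3 transgenic), studied 8 AM–12 PM. Oral dosing in 0.5% methyl cellulose in saline, alone or with DGAT1 inhibitor (30 mg/kg) and DGAT2 inhibitor (10 mg/kg). After 1 h, 100 mg/kg uniformly labelled D8-glycerol (10 mg/mL in saline) given by tail vein. EDTA plasma taken 30 min later; D5-glycerol enrichment in triolein (18:1/18:1/18:1) measured by LC/MS, reported as mean atom percent excess ± SE.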

The test system of series [4] is Mus musculus. The experiment in a line: Effect on incorporation of glycerol-d8 into triolein in wild type mouse by measuring atom percent excess at 200 mg/kg, po dosed 1 hr before of 100 mg/kg, iv glycerol-d8 and measured 30 mins post glycerol-d8 dosing and co-treated with 30 mg/kg for DGAT1 inhibitor-12 and 10 mg/kg for DGAT2 inhibitor-13 by LC-MS method. Format: functional, organism-based. In a few lines:
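Fed mice (wild type or human MOGAT3 transgenic) were studied between 8 AM and 12 PM. Inhibitors were given orally in 0.5% methyl cellulose in saline. After 1 h, D8-glycerol (10 mg/mL in saline) was injected into the tail vein. Blood was taken into EDTA 30 min later and plasma lipids extracted. D5-glycerol in triolein (18:1/18:1/18:1) was measured by LC/MS as atom percent excess, mean ± SE.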

For series [5], the target named is T1, Diacylglycerol O-acyltransferase 2 (Homo sapiens, UniProt Q96PD7).
T1 sequence (Q96PD7 whole entry): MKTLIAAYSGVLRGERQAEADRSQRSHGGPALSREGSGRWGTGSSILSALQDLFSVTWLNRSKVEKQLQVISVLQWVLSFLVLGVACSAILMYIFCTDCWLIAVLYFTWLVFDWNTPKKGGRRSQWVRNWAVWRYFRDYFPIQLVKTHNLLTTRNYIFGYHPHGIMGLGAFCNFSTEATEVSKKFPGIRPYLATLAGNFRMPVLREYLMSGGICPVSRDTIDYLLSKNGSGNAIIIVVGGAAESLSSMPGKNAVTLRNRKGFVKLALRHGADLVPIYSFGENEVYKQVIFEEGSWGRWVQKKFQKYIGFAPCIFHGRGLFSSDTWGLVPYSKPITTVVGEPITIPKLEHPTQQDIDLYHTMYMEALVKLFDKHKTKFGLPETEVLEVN
The experiment in a line: Inhibition of DGAT2 (unknown origin) using [1-14C]decanoyl-CoA and didecanoyl-sn-glycerol substrates incubated for 40 mins. In a few lines: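 DGAT2 membrane fraction (0.01 mg/mL) in 100 mM Hepes-NaOH pH 7.4, 20 mM MgCl2, 200 nM MAFP. Compound first held 20 min with 0.04% fatty-acid-free BSA, then preincubated 120 min at RT with enzyme. Started with 30 µM [1-14C]decanoyl-CoA and 125 µM 1,2-didecanoyl-sn-glycerol; ran 40 min at RT, acid-stopped. Labelled TAG read by scintillation after phase partitioning.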

Series [6] can be described thus: Intrinsic clearance in human liver microsomes. Format: ADME. Conditions: read-out: CLH. On the technique in general: Liver microsomes are vesicles of endoplasmic reticulum, rich in cytochrome P450 enzymes.
Series [7] can be described thus: Apparent permeability in RRCK cells. Format: ADME, cell-based, Canis lupus familiaris, MDCKII-LE. Conditions: dog, MDCK.
Series [8] concerns the target T2, Cytochrome P450 2C8 (Homo sapiens, UniProt P10632).
T2 sequence (P10632 whole entry): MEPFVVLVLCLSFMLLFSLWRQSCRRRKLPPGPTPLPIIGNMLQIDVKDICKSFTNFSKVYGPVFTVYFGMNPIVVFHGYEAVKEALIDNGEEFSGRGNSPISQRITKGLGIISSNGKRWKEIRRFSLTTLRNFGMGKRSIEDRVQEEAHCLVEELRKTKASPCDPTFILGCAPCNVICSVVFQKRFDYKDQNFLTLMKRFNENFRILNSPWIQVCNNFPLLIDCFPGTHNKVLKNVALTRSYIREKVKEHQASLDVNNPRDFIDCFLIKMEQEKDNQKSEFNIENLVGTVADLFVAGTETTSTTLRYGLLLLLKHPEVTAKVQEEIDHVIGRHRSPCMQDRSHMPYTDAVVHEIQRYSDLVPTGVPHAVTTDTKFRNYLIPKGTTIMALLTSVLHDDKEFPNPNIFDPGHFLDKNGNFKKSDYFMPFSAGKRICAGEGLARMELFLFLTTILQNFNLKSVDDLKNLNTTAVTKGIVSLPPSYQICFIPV
In words: Inhibition of human CYP2C8. Format: ADME.

The target in series [9] is Cytochrome P450 2C9 (Homo sapiens, UniProt P11712). In words: Inhibition of human CYP2C9. Format: ADME.
Sequence of Cytochrome P450 2C9 (P11712 whole entry): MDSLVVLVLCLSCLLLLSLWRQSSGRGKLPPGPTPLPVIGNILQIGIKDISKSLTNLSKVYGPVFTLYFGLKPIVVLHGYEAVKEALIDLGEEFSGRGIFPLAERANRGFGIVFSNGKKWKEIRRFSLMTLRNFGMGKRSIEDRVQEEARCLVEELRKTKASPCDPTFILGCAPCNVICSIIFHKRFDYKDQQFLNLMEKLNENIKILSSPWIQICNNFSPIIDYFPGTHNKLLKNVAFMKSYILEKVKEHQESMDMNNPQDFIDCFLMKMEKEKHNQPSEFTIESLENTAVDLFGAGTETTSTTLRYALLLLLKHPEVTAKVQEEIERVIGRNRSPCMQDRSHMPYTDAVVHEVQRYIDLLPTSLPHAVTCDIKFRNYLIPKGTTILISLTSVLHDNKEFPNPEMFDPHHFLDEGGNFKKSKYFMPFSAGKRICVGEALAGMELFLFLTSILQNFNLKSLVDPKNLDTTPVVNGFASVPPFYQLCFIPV
The subject of series [10] is Salmonella typhimurium. In words: Genotoxicity in Salmonella typhimurium by Amest test. Format: toxicity, organism-based. The following applies: salmonella enterica subsp. enterica serovar typhimurium.
The subject of series [11] is HepG2. The experiment in a line: Toxicity in human HepG2 cells up to 300 uM incubated for 72 hrs. Format: cell-based. The following applies: hepg2, 72 h. The procedure, abridged:
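HepG2 cells incubated with compound up to 300 µM for 72 hours.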

Active and inactive are the calls of the source. The calls are words filed in the database; no cut-off is given here. A value given as a limit tells only on which side of the number the result lay.

By bioavailability is commonly meant the share of a dose that reaches the circulation, judged against a reference dose that is usually intravenous. Low values mean poor availability, high ones good availability. Broadly, the Cmax is the highest concentration seen after dosing. Broadly, the IC50 is the midpoint of a concentration-inhibition curve. As a reminder, the Papp is the rate of passage across a membrane or cell layer, normalised by area and donor concentration. For the compound `COc1cccc(CC(=O)N2Cc3ccc(S(=O)(=O)Nc4cnn(C5CCC5)n4)cc3C2)c1`, the bioavailability in series [1] was 74%. The Cmax in series [2] was determined as 9300 ng/mL. In series [3], the inhibition result is “inactive”. Besides, the outcome in series [4] was inactive. This compound also displayed an IC50 in series [5] of over 100 µM. For the same compound, in series [6], the microsomal CLint was 22 µL/min/mg. Besides, the Papp in series [7] was 12 ×10⁻⁶ cm/s. In addition, the “inhibition (INH)” value in series [8] and in series [9] was “Not Active” each time. For the same compound, the Activity result in series [10] and in [11] was “Non-toxic” each time.

Source of the values: ChEMBL document CHEMBL3612040, “Discovery of Selective Small Molecule Inhibitors of Monoacylglycerol Acyltransferase 3” (J Med Chem, 2015).
